Tests used:
CRM1 [1] = experiment: Immunoblot of CRM1 protein in treated cells; assay type: cell-based, human; details: H1975 cell lysate, KPT-330 10–1000 nM, 24 h
How it was run: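 H1975 cells were treated 24 h with test compound at 0, 10, 100 or 1000 nM. Whole-cell lysates were prepared with a mammalian lysis reagent, protein was measured by BCA, and samples were run on SDS-PAGE and blotted to PVDF. Membranes were blocked 1 h in TBS/5% milk/0.5% Tween 20, incubated with primary antibody overnight at 4 °C, then HRP secondary for 1 h at room temperature. Detection was by chemiluminescence, with β-actin as reference and densitometry of bands.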

[2] = system: H1975 cells stably carrying scramble vector; experiment: MTT growth assay, scrambled shRNA control cells; assay type: cell-based, human
How it was run: (§1)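 H1975 cells stably carrying a CRM1-targeting or scrambled shRNA were used, made by pLKO.1 lentiviral infection with polybrene for 16 h and puromycin selection for 3 days starting 2 days post-infection. Cells were cultured 72 h across a cisplatin series up to 10 μg ml−1. Growth was measured by MTT and IC50 derived. Data are three experiments in triplicate, mean±s.d.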

11 NSCLC cell lines = experiment: MTT proliferation assay, 72 h, whole panel; assay type: cell-based; details: Homo sapiens, read-out: calculated IC50 values, range
How it was run: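 Eleven NSCLC lines (STR-verified) were grown in RPMI 1640 with 10% FBS and penicillin/streptomycin at 37 °C, 5% CO2. Cells were plated at 3 × 10^3 per well and exposed for 72 h to test compound at 0, 0.1, 1, 10, 100 or 1000 nM. Viability was read by MTT absorbance at 570 nm, and IC50 was taken from fitted dose-response curves.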

[3] = system: H1975 cells stably carrying shp73; experiment: MTT growth assay, p73-knockdown cells; assay type: cell-based; details: Homo sapiens, NCI-H1975, 72 h
How it was run: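 H1975 cells stably carrying a p73-targeting or scrambled shRNA were used, made by pLKO.1 lentiviral infection with polybrene for 16 h and puromycin selection for 3 days beginning 2 days after infection. Cells were cultured 3 days with test compound at 0, 1, 3, 10, 30, 100, 320 or 1000 nM. Growth was measured by MTT and IC50 derived. Data are three experiments in triplicate, mean±s.d.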

H1975 NSCLC xenografts [4] = experiment: H1975 NSCLC xenograft tumour growth; assay type: in vivo; details: NOD/SCID mice, oral 10 mg kg^−1 thrice weekly for 4 weeks
How it was run: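 Seven-week-old male NOD/SCID mice were injected subcutaneously in both flanks with H1975 cells (1.0 × 10^7) in matrigel. Mice were randomised into two groups of five and dosed orally three times weekly for 4 weeks with vehicle (0.6% w/v aqueous Pluronic F-68) or test compound (10 mg kg−1), with Nutri-Cal given during therapy. Calipers were used three times weekly; volume = width² × length/2. Tumour weights were taken after 28 days.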

[5] = system: six NSCLC cell lines (A549, H460, H1975, PC14, H1299, and H23); experiment: Cell cycle analysis by propidium iodide flow cytometry, six lines; assay type: cell-based, human; details: range over six NSCLC cell lines, 1 μM, 24 h
How it was run: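 A549, H460, H1975, PC14, H1299 and H23 were seeded at 50% confluency, left overnight, then exposed for 24 h to test compound (1 μM) or diluent control. DNA content was stained with propidium iodide, and cell-cycle phase distribution was determined by flow cytometry.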

PC14 cells, shp73 = experiment: MTT growth assay, transient p73 silencing; assay type: cell-based; details: Homo sapiens, PC-14
[6] = Peripheral blood analysis after 28-day treatment; assay type: in vivo, NOD/SCID mice
How it was run: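 H1975-xenografted male NOD/SCID mice (five per group) were given vehicle (0.6% w/v aqueous Pluronic F-68) or test compound orally, 10 mg kg−1 three times weekly for 4 weeks. After the 28-day treatment, peripheral blood was analysed for white cells, neutrophils, platelets and haematocrit, and serum for albumin, alkaline phosphatase, ALT and creatinine.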

six NSCLC cell lines = experiment: Apoptosis, annexin V/propidium iodide flow cytometry, six lines; assay type: cell-based, human; details: range over six NSCLC cell lines, 24 h
How it was run: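 Cells seeded at 50% confluency, incubated overnight, then given fresh medium with diluent control or test compound (1, 10, 100, 1000 nM) for 24 h. Cells were PBS-washed, trypsinized, resuspended in annexin-binding buffer at 1 × 10^6 cells per ml, and stained with annexin V plus propidium iodide. Analysed by flow cytometry; read-out is the percent annexin V/PI co-positive cells.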

[7] = Body weight of treated mice; assay type: in vivo; details: NOD/SCID mice, oral 10 mg kg^−1 thrice weekly for 4 weeks
[8] = system: PC14 cells, scramble vector control; experiment: MTT growth assay, transient scramble control; assay type: cell-based; details: Homo sapiens, PC-14
CRM1 [9] = experiment: Quantitative RT-PCR of CRM1 mRNA in treated cells; assay type: cell-based, human; details: H1975, KPT-330 10–1000 nM, 24 h
How it was run: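 H1975 cells were exposed for 24 h to test compound at 0, 10, 100 or 1000 nM. CRM1 mRNA was quantified by quantitative RT–PCR; experiments were done in triplicate and reported as mean±s.d.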

H1975 NSCLC xenografts [10] = experiment: Immunohistochemistry of xenograft tumours; assay type: in vivo, NOD/SCID mice; details: end of treatment, 10 mg kg^−1 thrice weekly × 4 weeks
How it was run: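 At the end of the 28-day oral dosing, H1975 xenograft tumours were formalin-fixed, paraffin-embedded and cut at 5.0 μm. Peroxidase was quenched with 3% H2O2, sections blocked 1 h at room temperature in PBS with 3% normal serum, then probed overnight at 4 °C for Ki-67 or TUNEL. Detection used biotinylated secondary (1:200) plus avidin–biotin peroxidase. Three random ×200 fields were scored, counting 100 cells in triplicate; positives are given as % of total cells.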

CRM1 [11] = details: 24 h of incubation; ref Sun et al (2013); cited from earlier work
[12] = system: H1975 cells stably containing shCRM1; experiment: MTT growth assay, CRM1-knockdown cells; assay type: cell-based, human; details: H1975 shCRM1, cisplatin 72 h
How it was run: as §1

Structure (SMILES): O=C(/C=C\n1cnc(-c2cc(C(F)(F)F)cc(C(F)(F)F)c2)n1)NNc1cnccn1 [KPT-330]
- protein levels of CRM1 (western blot) (CRM1 [1]): dose-dependent decrease
- IC50 ([2]; Homo sapiens, NCI-H1975, 72 h): 98 nM
- IC50 (11 NSCLC cell lines): 25 to 995 nM
- IC50 [3]: > 1000 nM
- tumour growth compared with vehicle-treated controls (H1975 NSCLC xenografts [4]): mark inhibition
- G1 cell cycle, range [5]: 56–82%
- G2/M phase, range [5]: 2–20%
- S phase, range [5]: 8–20%
- IC50 (PC14 cells, shp73): 318 nM
- Neut ([6]; NOD/SCID mice, 10 mg kg^−1 thrice weekly × 4 weeks, mean±s.d., range 0.15–7.9): 1.26±0.5 × 1000 per μl
- CREAT ([6]; NOD/SCID mice, 10 mg kg^−1 thrice weekly × 4 weeks, mean±s.d., range 0.2–0.9): 0.062 ± 0.01 mg/dL
- WBC ([6]; NOD/SCID mice, 10 mg kg^−1 thrice weekly × 4 weeks, mean±s.d., range 2.9–20.9): 4.0±0.3 × 1000 per μl
- ALT ([6]; NOD/SCID mice, 10 mg kg^−1 thrice weekly × 4 weeks, mean±s.d., range 17–77): 46.2±10.2 U l^−1
- Alb ([6]; NOD/SCID mice, 10 mg kg^−1 thrice weekly × 4 weeks, mean±s.d., range 25–30): 36.5 ± 0.6 g/L
- HCT ([6]; NOD/SCID mice, 10 mg kg^−1 thrice weekly × 4 weeks, mean±s.d., range 34–53): 46.2±7.5%
- ALP ([6]; NOD/SCID mice, 10 mg kg^−1 thrice weekly × 4 weeks, mean±s.d., range 35–96): 96±18 U l^−1
- PLT ([6]; NOD/SCID mice, 10 mg kg^−1 thrice weekly × 4 weeks, mean±s.d., range 685–1436): 786±180 × 1000 per μl
- total white blood cells, neutrophils, platelet counts, haematocrit, serum albumin, alkaline phosphatase, ALT and creatinine compared with vehicle group ([6]; peripheral blood after the 28-day treatment): no significant alterations
- range of apoptosis induced (annexin V/propidium iodide co-positive cells) (six NSCLC cell lines): 22–54%
- effect on body weight compared with the vehicle group [7]: did not have a significant effect
- mean relative body weight compared with mean starting weight [7]: 105%
- IC50 [8]: 197 nM
- CRM1 mRNA levels (CRM1 [9]): no significant change
- Ki-67-positive cells in tumour tissue (H1975 NSCLC xenografts [10]): decreased
- percent of TUNEL-positive cells in tumour tissue (H1975 NSCLC xenografts [10]): increased

Structure (SMILES): CCC(=C/[C@H](C)C/C=C/C(C)=C/[C@@H](C)C(=O)[C@@H](C)[C@H](O)[C@@H](C)C/C(C)=C/C(=O)O)/C=C/[C@@H]1OC(=O)C=C[C@@H]1C [LMB, Leptomycin B]
- reversibility of binding to CRM1 (CRM1 [11]): not reversible

Structure (SMILES): N.N.[Cl][Pt][Cl] [cisplatin, reference compound]
- IC50 ([2]; H1975 scramble, cisplatin 72 h, MTT): 8.1 µg/mL
- IC50 [12]: 1.62 µg/mL

Source: publication PMC4102938 (British Journal of Cancer, 2014)
